EP2 antag: blocks the human prostaglandin E2 receptor EP2; actives 0.52% (n = 260,000); inhibition, % at 25 µM; P43116; C6 glioma cells expressing human EP2, cAMP TR-FRET; cells stimulated with saturating PGE2;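 active means percent inhibition above 40 after rounding to a whole number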;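 further: rat C6 glioma host cells with rolipram phosphodiesterase inhibitor present; the protocol text gives 20 µM as final concentration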
Target sequence (P43116 whole entry, looked up): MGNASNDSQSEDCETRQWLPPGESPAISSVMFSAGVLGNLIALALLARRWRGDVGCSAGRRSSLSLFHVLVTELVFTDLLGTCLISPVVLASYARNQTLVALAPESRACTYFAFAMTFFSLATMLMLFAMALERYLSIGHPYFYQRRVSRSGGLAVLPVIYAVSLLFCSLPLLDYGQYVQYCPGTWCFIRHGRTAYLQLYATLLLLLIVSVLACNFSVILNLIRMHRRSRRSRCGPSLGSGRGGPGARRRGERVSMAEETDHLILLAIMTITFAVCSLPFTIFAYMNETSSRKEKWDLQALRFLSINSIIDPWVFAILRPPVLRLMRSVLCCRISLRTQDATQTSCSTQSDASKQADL
EP2 modulator: modulates human prostaglandin E2 receptor EP2 signaling; P43116; EP2-expressing cells, cAMP HTRF FRET, PGE2 co-stimulation; induction, % at 25 µM; actives 0.83% (n = 260,000);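 active means compounds whose cAMP rise, as percent of the full-agonist control response, exceeds 60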;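 further: rat C6 glioma line stably carrying human EP2 under a CMV promoter; the protocol text gives 20 µM as final concentration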
TbHK1 inh: blocks Trypanosoma brucei hexokinase 1 activity. actives 0.11% (n = 220,000). inhibition, % at 10 µM. recombinant TbHK1, G6PDH-coupled NADH A340. AID 1430;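 active means inhibition of 50% or more in the single-dose primary screen; inactive means inhibition below 50%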
b-catenin transl: beta-catenin nuclear translocation modulation | HeLa beta-catenin nuclear translocation, immunofluorescence imaging | AID 1665 | actives 0.3% (n = 190,000) | nuclear translocation activity, % at 5 µM;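 active means nuclear translocation activity above 50% at 5 µM, with a well cell count of 50 or more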;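 further: per-cell ratio of nuclear to cytoplasmic median beta-catenin stain intensity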
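Test system: human HeLa cells, native beta-catenin. Compound dosing: 5 µM primary single dose, 0.1% DMSO, 0.02–20 µM confirmation series. Incubation: compound exposure 24 h at 37°C. Detection: beta-catenin immunostaining with DAPI counterstain, 20x imaging, 6 fields/well. Read-out basis: Nuclear/cytoplasmic beta-catenin signal ratio, % activation.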
Efa HMGR inh: inhibitors of class II HMG-CoA reductase from Enterococcus faecalis. purified E. faecalis HMGR, NADPH absorbance 340 nm kinetic. actives 0.41% (n = 190,000). inhibition, % at 10 µM;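 active means inhibition above a set limit, the median over all tested compounds plus 3 SD, cut at about 9.5% in these data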;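 further: enzyme runs in reverse so mevalonate oxidation gives rising NADPH absorbance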
MT stabilizer: microtubule stabilization, imaging screen; HeLa tubulin immunostaining HCS, 24 h; share of cells brighter than vehicle mean+2SD; % tubulin-high responders, % at 10 µM; actives 0.83% (n = 200,000);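 active means plate Z-score above 3 for both tubulin-high and condensed-nucleus cell shares, with cell loss under 80%, at 10 µM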;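 further: anti alpha tubulin signal scored within the nucleus-defined area of each cell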
EP2 confirm: human EP2 receptor cAMP induction, negative in counter-screens; shares compounds with EP2 modulator; C6 glioma EP2 cells, cAMP HTRF induction; plus low (about EC15) PGE2 agonist; calls only at 20 µM (by protocol); actives 47% (n = 1,300);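 active means cAMP induction above 50% in the main assay while under 30% in all four parallel counter assays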;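 further: rat C6 glioma cells stably expressing human EP2 receptor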
Hits are given with their value. In the library only some 2.4% were active in any assay of this set; here they are far more common.

Screening COc1cccc2[nH]c3c(N4CC(C)CC(C)C4)ncnc3c12 (stereo not given) returned EP2 modulator 90.0, TbHK1 inh inactive, b-catenin transl inactive, Efa HMGR inh inactive, MT stabilizer inactive and EP2 confirm active.
For O=C(Cn1nc(C(F)(F)F)c2c1CCC2)NCc1ccco1 the results were EP2 antag inactive and EP2 modulator inactive.
CCOC(=O)c1sc2nc(C)nc(N3CCN(c4ncccn4)CC3)c2c1C was read as EP2 antag inactive, EP2 modulator 67, TbHK1 inh inactive, b-catenin transl inactive, Efa HMGR inh inactive, MT stabilizer inactive and EP2 confirm inactive.
`Cn1ccnc1C1(O)CC2CCC(C1)N2C(=O)c1cccc(F)c1` (stereo not given) gave EP2 modulator inactive.
For CCn1c2ccccc2c2cc(NC(=O)c3ccc(=O)oc3)ccc21 the results were EP2 antag inactive, EP2 modulator inactive, TbHK1 inh inactive and b-catenin transl inactive.
For Cc1ccc(C(=O)Nc2ccccc2N2CCCCC2)cc1[N+](=O)[O-] the results were EP2 antag inactive, EP2 modulator 66.1, TbHK1 inh inactive, b-catenin transl inactive, Efa HMGR inh inactive, MT stabilizer inactive and EP2 confirm active.
Screening CCCC(c1nnnn1CC1CCCO1)N(Cc1cc2cc(C)c(C)cc2[nH]c1=O)C1CCCC1 (stereo not given) returned EP2 antag inactive and EP2 modulator inactive.
Screening CCOc1ccc(C2C(C(=O)Nc3ccccc3OC)=C(C)Nc3ncnn32)cc1 (stereo not given) returned EP2 antag inactive and EP2 modulator inactive.
`CCOC(=O)C(=O)Nc1nnc(C(CC)CC)s1` gave EP2 antag inactive and EP2 modulator inactive.
Screening Cc1nc2c3cc(F)ccc3n(Cc3ccccc3)c2s1 returned EP2 antag inactive, EP2 modulator 72, TbHK1 inh inactive, b-catenin transl inactive, Efa HMGR inh inactive, MT stabilizer 28 and EP2 confirm active.
COc1ccc(-c2c(C)nn3c(NCCN4CCOCC4)c(C)c(C)nc23)cc1 was read as EP2 modulator inactive.
For O=C1c2ccccc2C(=O)N1Nc1ccccc1 the results were EP2 modulator inactive, TbHK1 inh inactive, Efa HMGR inh inactive and MT stabilizer inactive.
`C=CCc1cc(C=O)cc(OC)c1OCc1c(Cl)cccc1Cl` gave EP2 antag inactive, EP2 modulator 92, TbHK1 inh inactive, b-catenin transl inactive, Efa HMGR inh inactive, MT stabilizer inactive and EP2 confirm active.
For Cc1c(C(N)=O)sc2ncn(Cc3ccccc3Cl)c(=O)c12 the results were EP2 antag inactive and EP2 modulator inactive.
Screening COc1ccc(CNC(=O)c2sc3nc4cc5c(cc4cc3c2N)OCCO5)cc1 returned EP2 antag inactive and EP2 modulator inactive.
For Cc1cc(C)c2nc(SCC(=O)NC3CCCCC3C)c(C#N)cc2c1 (stereo not given) the results were EP2 antag inactive and EP2 modulator inactive.
`Cc1ccc2nc3c(cc(C(=O)NCc4ccccc4)c(=N)n3C(C)C)c(=O)n2c1` gave EP2 antag inactive and EP2 modulator inactive.
Screening CCn1ncc(C(=O)N2CCc3c(nc(N4CCC(C)CC4)[nH]c3=O)C2)c1C returned EP2 modulator inactive.
Screening Cc1ccccc1C(=O)Nc1ccccc1N1CCCCC1 returned EP2 antag inactive, EP2 modulator inactive, TbHK1 inh inactive, b-catenin transl inactive, Efa HMGR inh inactive, MT stabilizer inactive and EP2 confirm active.
Screening Cc1ccc(-c2nc(P(=O)(c3ccccc3)c3ccccc3)c(N3CCOCC3)o2)cc1 returned EP2 antag inactive, EP2 modulator 65, TbHK1 inh inactive, b-catenin transl inactive, Efa HMGR inh inactive, MT stabilizer inactive and EP2 confirm inactive.
`COc1ccc(CN(Cc2nc[nH]c2C)CC2CCCO2)c(OC)c1OC` (stereo not given) gave EP2 antag inactive and EP2 modulator inactive.
For CCOc1ccc(NC(=O)C2CCN(C(=O)c3cc(OC)c(OC)c(OC)c3)CC2)cc1 the results were EP2 antag inactive and EP2 modulator inactive.
Screening Cc1nc(Cl)sc1C(=O)Nc1cccc(Cl)c1C returned EP2 antag inactive, EP2 modulator inactive, TbHK1 inh inactive, b-catenin transl inactive, Efa HMGR inh inactive and MT stabilizer inactive.
`O=c1cc2c(nn1Cc1c(Cl)cccc1Cl)-c1ccccc1CC2` gave EP2 antag inactive, EP2 modulator 78, TbHK1 inh inactive, b-catenin transl inactive, Efa HMGR inh inactive, MT stabilizer inactive and EP2 confirm active.
`CC1=C[N+](=O)c2ccccc2[N+]1=O` gave EP2 antag inactive, EP2 modulator 107 and EP2 confirm inactive.
CCOc1ccc(S(=O)(=O)N(CC(=O)NCC2CCCO2)c2ccc(C)cc2)cc1 (stereo not given) was read as EP2 antag inactive and EP2 modulator inactive.
Cc1cc(C(F)F)n2nc(C(=O)Nc3ccccc3Cl)nc2n1 was read as EP2 antag inactive and EP2 modulator inactive.
N#Cc1c(-c2c(Cl)cccc2Cl)noc1/C=C/Nc1ccc(C(=O)O)cc1 was read as EP2 antag inactive, EP2 modulator 68, TbHK1 inh inactive, b-catenin transl inactive, Efa HMGR inh inactive, MT stabilizer inactive and EP2 confirm active.
`C/C(Cl)=C/CSc1nc2c(c(=O)n(C)c(=O)n2C)n1Cc1ccc(F)cc1` gave EP2 antag inactive and EP2 modulator inactive.
Screening COc1ccc(C(=O)NCCCN2CCOCC2)cc1OC returned EP2 antag inactive, EP2 modulator 68, TbHK1 inh inactive, b-catenin transl inactive, Efa HMGR inh inactive, MT stabilizer inactive and EP2 confirm inactive.
For CCOP(=O)(OCC)c1nc(-c2cccc3ccccc23)oc1NCc1ccccc1 the results were EP2 antag inactive, EP2 modulator 77, TbHK1 inh inactive, b-catenin transl inactive, Efa HMGR inh inactive, MT stabilizer inactive and EP2 confirm active.
`Cc1cc(C(=O)N/N=C/C=C/c2ccccc2)n[nH]1` gave EP2 antag inactive, EP2 modulator inactive, TbHK1 inh inactive and b-catenin transl inactive.
`COc1ccc(C(=O)Nc2ccccc2N2CCCCC2)cc1[N+](=O)[O-]` gave EP2 antag inactive, EP2 modulator inactive, TbHK1 inh inactive, b-catenin transl inactive, Efa HMGR inh inactive, MT stabilizer inactive and EP2 confirm active.
